Reference: ChEMBL document CHEMBL5126600, “Discovery of the First-in-Class G9a/GLP Covalent Inhibitors” (J Med Chem, 2022)

How the values were obtained:
[1] = target: T1, Histone-lysine N-methyltransferase EHMT2 (Homo sapiens) (UniProt Q96KQ7); experiment: Inhibition of human G9a (913 to 1193 residues) assessed as covalent modification by measuring G9a adduct formation at 50 uM incubated for 1 hr by mass spectrometry relative to control
T1 sequence (whole entry): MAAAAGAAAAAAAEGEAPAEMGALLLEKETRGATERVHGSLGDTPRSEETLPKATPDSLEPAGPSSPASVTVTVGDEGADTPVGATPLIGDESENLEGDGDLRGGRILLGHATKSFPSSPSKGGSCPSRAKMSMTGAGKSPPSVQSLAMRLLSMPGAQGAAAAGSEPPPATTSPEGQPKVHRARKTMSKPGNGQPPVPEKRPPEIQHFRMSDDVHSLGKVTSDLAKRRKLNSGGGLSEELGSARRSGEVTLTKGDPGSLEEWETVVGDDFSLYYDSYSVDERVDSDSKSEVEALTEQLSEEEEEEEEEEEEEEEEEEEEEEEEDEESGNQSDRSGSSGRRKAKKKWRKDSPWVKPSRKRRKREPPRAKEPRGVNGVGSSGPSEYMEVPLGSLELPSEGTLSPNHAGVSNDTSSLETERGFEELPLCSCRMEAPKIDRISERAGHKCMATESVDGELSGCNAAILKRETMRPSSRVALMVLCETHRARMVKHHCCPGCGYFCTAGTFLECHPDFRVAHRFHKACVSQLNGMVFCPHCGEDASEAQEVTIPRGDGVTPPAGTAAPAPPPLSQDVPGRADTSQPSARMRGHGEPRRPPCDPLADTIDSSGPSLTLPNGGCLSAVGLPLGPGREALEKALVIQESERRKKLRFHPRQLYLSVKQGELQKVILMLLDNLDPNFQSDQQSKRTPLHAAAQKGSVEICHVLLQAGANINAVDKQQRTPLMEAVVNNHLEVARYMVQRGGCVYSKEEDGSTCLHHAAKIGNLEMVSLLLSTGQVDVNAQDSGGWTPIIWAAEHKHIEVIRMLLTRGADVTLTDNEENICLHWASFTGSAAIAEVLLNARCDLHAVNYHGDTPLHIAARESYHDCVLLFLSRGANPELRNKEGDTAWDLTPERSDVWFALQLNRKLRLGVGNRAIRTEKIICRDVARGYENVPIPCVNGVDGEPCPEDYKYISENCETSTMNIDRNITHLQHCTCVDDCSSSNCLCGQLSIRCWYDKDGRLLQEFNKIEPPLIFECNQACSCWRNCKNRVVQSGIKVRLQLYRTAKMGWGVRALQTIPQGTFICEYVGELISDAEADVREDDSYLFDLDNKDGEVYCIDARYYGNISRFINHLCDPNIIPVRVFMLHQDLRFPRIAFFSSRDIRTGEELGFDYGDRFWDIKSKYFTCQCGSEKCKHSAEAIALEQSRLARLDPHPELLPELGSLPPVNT
In short: (§1)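 Purified G9a or GLP catalytic domain (5 μM) in 50 mM Tris-HCl pH 7.5, 150 mM NaCl incubated with 50 μM compound or DMSO at room temperature (1 h, or 30 and 60 min in time course); intact mass by ESI LC/MS-TOF; adduct % = adduct/(protein + adduct) × 100.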

[2] = target: Histone-lysine N-methyltransferase SMYD3 (Homo sapiens) (UniProt Q9H7B4); experiment: Inhibition of recombinant human C-terminal His-tagged SMYD3 (2 to 428 residues) expressed in Sf9 insect cells at 1 uM using 3H-SAM as a substrate relative to control
Histone-lysine N-methyltransferase SMYD3 (Homo sapiens), sequence (Q9H7B4 whole entry, the tested form may be a part): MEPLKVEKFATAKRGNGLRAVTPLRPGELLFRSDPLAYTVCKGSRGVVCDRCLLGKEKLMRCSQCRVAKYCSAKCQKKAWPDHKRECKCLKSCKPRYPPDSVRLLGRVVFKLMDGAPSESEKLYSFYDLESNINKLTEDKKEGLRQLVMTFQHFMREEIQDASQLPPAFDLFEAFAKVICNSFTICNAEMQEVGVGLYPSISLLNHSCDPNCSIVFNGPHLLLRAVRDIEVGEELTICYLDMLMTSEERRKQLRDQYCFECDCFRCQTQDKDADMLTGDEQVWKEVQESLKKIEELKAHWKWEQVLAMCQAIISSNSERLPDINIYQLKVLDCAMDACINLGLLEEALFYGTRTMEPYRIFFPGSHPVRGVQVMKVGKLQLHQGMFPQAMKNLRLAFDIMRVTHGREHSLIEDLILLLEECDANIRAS
In short: (§2)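 Contracted 3H-SAM methyl-transfer scintillation proximity assay against a panel of methyltransferases; compound tested at 1 μM in duplicate; inhibition expressed as percent of control enzyme activity.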

[3] = target: PRMT5/MEP50 complex (Homo sapiens) (UniProt O14744+Q9BQA1); experiment: Inhibition of recombinant human N-terminal Flag-tagged PRMT5 (2 to 637 residues)/N-terminal His-tagged MEP50 (2 to 342 residues) expressed in baculovirus expression system at 1 uM using 3H-SAM as a substrate relative to control; in short: as §2
[4] = target: Histone-lysine N-methyltransferase SUV39H1 (Homo sapiens) (UniProt O43463); experiment: Inhibition of N-terminal fusion protein with C-terminal His-tagged SUV39H1 (44 to 412 residues) (unknown origin) expressed in Escherichia coli at 1 uM using 3H-SAM as a substrate relative to control; in short: as §2
Histone-lysine N-methyltransferase SUV39H1 (Homo sapiens), sequence (O43463 whole entry, the tested form may be a part): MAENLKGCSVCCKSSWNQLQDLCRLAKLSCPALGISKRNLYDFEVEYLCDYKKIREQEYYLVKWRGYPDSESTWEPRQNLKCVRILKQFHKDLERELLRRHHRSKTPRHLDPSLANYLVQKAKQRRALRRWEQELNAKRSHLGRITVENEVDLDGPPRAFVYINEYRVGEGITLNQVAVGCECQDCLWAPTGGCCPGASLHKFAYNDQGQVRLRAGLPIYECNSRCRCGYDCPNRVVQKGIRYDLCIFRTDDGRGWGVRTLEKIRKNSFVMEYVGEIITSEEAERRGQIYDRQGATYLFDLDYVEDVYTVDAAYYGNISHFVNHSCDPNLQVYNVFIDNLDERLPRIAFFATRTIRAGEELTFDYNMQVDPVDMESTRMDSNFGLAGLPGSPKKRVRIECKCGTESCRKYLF

[5] = target: Protein arginine N-methyltransferase 1 (Homo sapiens) (UniProt Q99873); experiment: Inhibition of N-terminal GST tagged PRMT1 (2 to 371 residues) (unknown origin) expressed in Escherichia coli at 1 uM using 3H-SAM as a substrate relative to control; in short: as §2
Protein arginine N-methyltransferase 1 (Homo sapiens), sequence (Q99873 whole entry, looked up, the tested form may be a part): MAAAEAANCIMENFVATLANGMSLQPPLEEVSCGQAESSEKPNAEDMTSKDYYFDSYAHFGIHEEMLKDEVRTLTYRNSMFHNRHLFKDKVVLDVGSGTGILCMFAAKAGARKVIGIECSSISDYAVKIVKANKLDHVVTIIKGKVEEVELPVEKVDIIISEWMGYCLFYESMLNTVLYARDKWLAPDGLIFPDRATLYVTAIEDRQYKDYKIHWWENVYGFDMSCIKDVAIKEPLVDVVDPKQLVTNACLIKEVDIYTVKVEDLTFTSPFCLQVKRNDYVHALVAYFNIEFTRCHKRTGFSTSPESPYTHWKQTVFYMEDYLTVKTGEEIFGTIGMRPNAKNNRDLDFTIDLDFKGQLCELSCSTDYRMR

[6] = target: Histone-lysine N-methyltransferase SUV39H2 (Homo sapiens) (UniProt Q9H5I1); experiment: Inhibition of N-terminal fusion protein with C-terminal His-tagged SUV39H2 (46 to 410 residues) (unknown origin) expressed in Escherichia coli at 1 uM using 3H-SAM as a substrate relative to control; in short: as §2
Histone-lysine N-methyltransferase SUV39H2 (Homo sapiens), sequence (Q9H5I1 whole entry, the tested form may be a part): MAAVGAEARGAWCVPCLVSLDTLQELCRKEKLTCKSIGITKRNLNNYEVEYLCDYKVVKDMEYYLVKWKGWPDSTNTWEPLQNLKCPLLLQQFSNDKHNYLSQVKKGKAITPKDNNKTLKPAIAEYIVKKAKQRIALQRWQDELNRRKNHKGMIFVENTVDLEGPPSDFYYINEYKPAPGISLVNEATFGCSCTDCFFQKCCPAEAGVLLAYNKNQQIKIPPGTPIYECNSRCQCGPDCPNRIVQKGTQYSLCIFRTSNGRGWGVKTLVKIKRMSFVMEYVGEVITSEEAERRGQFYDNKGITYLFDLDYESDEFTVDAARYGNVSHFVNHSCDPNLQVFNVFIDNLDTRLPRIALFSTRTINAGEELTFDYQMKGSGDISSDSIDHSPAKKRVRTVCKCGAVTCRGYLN

[7] = target: T1, Histone-lysine N-methyltransferase EHMT2 (Homo sapiens); experiment: Inhibition of human G9a (913 to 1193 residues) assessed as covalent modification by measuring G9a adduct formation by mass spectrometry; details: time <= 120.0 min, TDE = time-dependent effect; in short: as §1
[8] = target: N-lysine methyltransferase KMT5A (Homo sapiens) (UniProt Q9NQR1); experiment: Inhibition of SETD8 (unknown origin) at 1 uM using 3H-SAM as a substrate relative to control; in short: as §2
N-lysine methyltransferase KMT5A (Homo sapiens), sequence (Q9NQR1 whole entry, the tested form may be a part): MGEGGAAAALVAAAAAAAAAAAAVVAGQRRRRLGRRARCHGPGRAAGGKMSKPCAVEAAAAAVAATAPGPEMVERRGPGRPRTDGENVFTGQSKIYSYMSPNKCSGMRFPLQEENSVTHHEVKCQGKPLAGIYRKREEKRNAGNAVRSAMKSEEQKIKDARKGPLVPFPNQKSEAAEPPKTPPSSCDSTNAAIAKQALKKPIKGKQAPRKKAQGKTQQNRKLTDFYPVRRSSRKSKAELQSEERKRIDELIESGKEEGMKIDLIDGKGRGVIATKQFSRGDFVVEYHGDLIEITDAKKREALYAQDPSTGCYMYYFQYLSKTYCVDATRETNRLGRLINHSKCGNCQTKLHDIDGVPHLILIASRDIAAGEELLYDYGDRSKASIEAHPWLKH

[9] = target: T2, Histone-lysine N-methyltransferase EHMT2 (Homo sapiens, UniProt Q96KQ7); experiment: Inhibition of human G9a (913 to 1193 residues) using H3 peptide as substrate measured upto 45 mins in presence of SAM cofactor
T2 sequence (Q96KQ7 whole entry): T1 sequence (whole entry)

[10] = target: Protein arginine N-methyltransferase 8 (Homo sapiens) (UniProt Q9NR22); experiment: Inhibition of N/C-terminal His-tagged PRMT8 (61 to 394 residues) (unknown origin) expressed in Escherichia coli at 1 uM using 3H-SAM as a substrate relative to control; in short: as §2
Protein arginine N-methyltransferase 8 (Homo sapiens), sequence (Q9NR22 2-394 limits assumed): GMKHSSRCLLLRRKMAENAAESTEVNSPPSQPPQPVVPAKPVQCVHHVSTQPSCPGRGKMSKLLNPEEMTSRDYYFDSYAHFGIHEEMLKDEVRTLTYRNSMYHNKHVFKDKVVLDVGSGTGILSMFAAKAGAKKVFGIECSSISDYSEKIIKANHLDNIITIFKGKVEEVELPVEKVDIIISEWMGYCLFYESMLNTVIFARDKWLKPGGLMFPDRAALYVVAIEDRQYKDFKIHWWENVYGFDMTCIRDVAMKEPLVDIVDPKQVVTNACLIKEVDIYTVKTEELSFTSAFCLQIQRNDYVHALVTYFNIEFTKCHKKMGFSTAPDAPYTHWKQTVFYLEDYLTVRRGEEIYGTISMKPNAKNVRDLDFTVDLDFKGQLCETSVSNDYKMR

## C=CC(=O)Nc1cc(NC2CCN(C(C)C)CC2)c2cc(OC)c(OCCCN3CCCC3)cc2n1
[1]
  inhibition: 50%
[2]
  inhibition: < 50%
[3]
  inhibition: < 50%
[4]
  inhibition: < 50%
[5]
  inhibition: < 50%
[6]
  inhibition: < 50%
[7]
  inhibition: Tde
[8]
  inhibition: < 50%
[9]
  IC50: 100 nM
[10]
  inhibition: < 50%
